PREPL inh: inhibits the human prolyl oligopeptidase-like enzyme; inhibition, % at 5.96 µM; recombinant PREPL, fluorescence polarization activity-based probe; 320,000 tested, 0.68% active; Q4J6C6; AID 2751; in the data active means inhibition above about 43%
Target sequence (Q4J6C6 whole entry, looked up): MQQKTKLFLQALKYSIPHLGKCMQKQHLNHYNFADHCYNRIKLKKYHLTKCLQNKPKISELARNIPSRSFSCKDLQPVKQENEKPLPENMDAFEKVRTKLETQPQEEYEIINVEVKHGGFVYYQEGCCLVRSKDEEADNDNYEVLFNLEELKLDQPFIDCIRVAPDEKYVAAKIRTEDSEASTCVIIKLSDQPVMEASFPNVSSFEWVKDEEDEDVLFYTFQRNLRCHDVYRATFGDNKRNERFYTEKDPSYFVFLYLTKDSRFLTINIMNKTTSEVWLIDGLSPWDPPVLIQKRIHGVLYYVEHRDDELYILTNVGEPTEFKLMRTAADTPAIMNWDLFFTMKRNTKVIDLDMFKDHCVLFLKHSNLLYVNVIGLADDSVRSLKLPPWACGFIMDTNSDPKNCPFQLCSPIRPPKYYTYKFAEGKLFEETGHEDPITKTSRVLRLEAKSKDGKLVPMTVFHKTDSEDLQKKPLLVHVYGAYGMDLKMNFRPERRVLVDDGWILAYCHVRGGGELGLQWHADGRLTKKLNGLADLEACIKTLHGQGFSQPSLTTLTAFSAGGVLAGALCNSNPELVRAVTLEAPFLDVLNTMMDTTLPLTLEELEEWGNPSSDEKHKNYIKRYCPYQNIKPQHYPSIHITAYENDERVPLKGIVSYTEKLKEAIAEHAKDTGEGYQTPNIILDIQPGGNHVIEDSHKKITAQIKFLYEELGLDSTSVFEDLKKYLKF
CSC inhib: cancer stem cell inhibition | inhibition, % at 7.5 µM | AID 2717 | cancer stem cell-like cells viability, luminescence | 300,000 tested, 1.1% active; in the data active means inhibition above about 75%; inconclusive means no clear call, values can overlap the other calls; tested in HMLE shEcad cells
T cruzi repl: blocks replication of Trypanosoma cruzi; T. cruzi beta-gal in NIH3T3, luminescence, 90 h; inhibition, % (no concentration beside the values); 300,000 tested, 1.4% active;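 active means mean inhibition across valid replicates above about 55%, limit read from the data; inconclusive means mean below that limit but half or more replicates reach it; inactive means mean below it, under half of replicates reach it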;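 further: signal also drops with host cell toxicity which is not excluded here; higher percent means less beta-gal luminescence so fewer parasites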
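System: NIH/3T3 fibroblasts plus reporter T. cruzi. Medium: DMEM plus 2% FBS. Probe or stimulus: 5000 reporter trypomastigotes per well. Compound: single 50 nL compound addition per well in DMSO. Incubation: co-culture of at least 90 h after 3 h attachment. Detection: GalScreen β-gal luminescence, detergent lysis, 60 min. Evaluation: parasite load inhibition, %.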
CHOP inhibitor: CHOP inhibition in unfolded protein response | CHO-K1 CHOP-promoter luciferase, tunicamycin-induced, 15-18 h | inhibition, % at 10 µM | 220,000 tested, 3.8% active | AID 2732;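 active means compounds that reduced the stress-induced luciferase reporter signal by more than about 70% of percent inhibition, limit read from the data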
NR3A LBD binder: modulates the human NR3A ligand-binding domain; AID 1259313; 340,000 tested, 2.5% active; Tm shift relative to glycine control, % at 25 µM; NR3A LBD differential scanning fluorimetry, Tm shift; 0% = protein alone, 100% = glycine-bound protein;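 active means melting temperature shift of at least 10% of the positive control shift, at one fixed dose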
Beta apoptosis: beta cell apoptosis inhibition | INS-1E cytokine-induced death, ATP luminescence, 48 h; percent of positive-control rescue, neutral wells zero | protection from apoptosis, % (concentration not given with the values) | 300,000 tested, 0.8% active | AID 435005;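 active means Every replicate reaches about 75%, or at least half do and their mean reaches it too, limit read from the data; inconclusive means At least half of replicates reach the limit but their mean does not; inactive means Under half of replicates reach the limit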;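 further: higher means more ATP so stronger rescue from cytokine killing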
Hits are given with their value; 0 = inactive; ? = inconclusive; - = no result shown; ! = not active in a repeat. Shown are actives, neighbours in structure and some others; about 6.7% of the full set was active somewhere.

SMILES	PREPL inh	CSC inhib	T cruzi repl	CHOP inhibitor	NR3A LBD binder	Beta apoptosis
CC(=O)c1ccc(NC(=O)COC(=O)CCN2C(=O)c3cccc([N+](=O)[O-])c3C2=O)cc1	0	0	0	0	0	0
CCC/C=N/Nc1nnc(Cc2ccc(OC)c(OC)c2)c(=O)[nH]1	0	0	0	-	0	0
Cc1c(N)cc2c(c1N)C(C)(C)CC2(C)C	-	-	-	-	0	-
O=C(CSc1nnc(-c2ccc(O)cc2)o1)Nc1ccc2c(c1)OCCO2	0	0	0	0	0	0
COc1ccccc1NC1=C(N2CCCCC2)C(=O)c2ccccc2C1=O	0	144	62	0	0	102
CCc1ccc(-c2csc(-c3c[nH]c4ccccc34)n2)cc1	0	0	0	86	39	0
CC(C)(C)OC(=O)NCCCC[C@H](NC(=O)c1[nH]cnc1C(=O)Nc1ccc(CNC(=O)OC(C)(C)C)cc1)C(=O)OC(C)(C)C	0	0	-	0	0	0
NS(=O)(=O)c1ccc(N/N=C/c2cn(-c3ccccc3)nc2-c2cccs2)cc1	0	81	0	0	34	0
CCCCNC(=O)c1ccc(NS(=O)(=O)c2ccc3[nH]c(=O)[nH]c3c2)cc1	0	0	0	-	0	0
Cc1cc(NC(=O)c2ccc(Cl)cc2)cc(C)c1OCC(=O)N1CCOCC1	0	0	0	-	13	0
COc1ccc(-c2noc(Cc3ccc(Cl)cc3)n2)cc1OC	0	0	0	86	0	0
O=C(Oc1ccc(/C=N/NC(=O)c2ccccc2O)cc1)c1ccccc1	0	0	0	0	13	0
S=C(Nc1ccccc1Oc1ccccc1)Nc1cccc(Cl)c1Cl	0	0	0	0	0	0
CCOc1ccc(N2C(=O)CC(N3CCC(NC(=O)Nc4ccccc4)CC3)C2=O)cc1 (centres undefined)	0	0	0	0	14	0
O=c1cc(N2CCN(c3ccc(F)cc3)CC2)[nH]c(=O)n1C1CCCCC1	0	0	0	72.3	0	0
CCN1CCN(Cc2ccc(NC(=O)c3ccc(C)c(NC(=O)C(=O)c4c[nH]c5ccccc45)c3)cc2C(F)(F)F)CC1	0	102!	0	92	0	110
CCOC(=O)C1C(C(=O)OC)=C(C(=O)OC)c2ccccc2N1S(=O)(=O)C(F)(F)F (centres undefined)	-	-	-	-	0	-
CCCCCNc1nc(-c2ccccc2)cs1	70	0	0	0	-	0
O=C(Nc1cc(Cl)ccc1N1CCCCC1)c1cccs1	0	0	0	0	0	0
CN1CCN(c2ccc(S(=O)(=O)N3CCCCC3)cc2NC(=O)COc2cccc(Cl)c2)CC1	0	0	66	-	0	0
O=S(=O)(/C=C/C=C/S(=O)(=O)c1ccccc1)c1ccccc1	-	-	-	-	12.6	-
CCOC(=O)N1CCN(C(=O)c2ccc(Oc3ccc([N+](=O)[O-])cc3)cc2)CC1	0	0	0	0	0	0
CCNc1nc(CN2CCOCC2)nc2sc3c(c12)CCC3	0	0	0	0	0	0
O=C(N/N=C/c1ccc([N+](=O)[O-])o1)c1cn(-c2ccccc2)nc1-c1ccc(Cl)cc1	0	0	64	0	34	0
Oc1c(C(Nc2nc3ccccc3s2)c2ccco2)ccc2cccnc12 (centres undefined)	0	119.6	?	-	0	103.3
SMILES	PREPL inh	CSC inhib	T cruzi repl	CHOP inhibitor	NR3A LBD binder	Beta apoptosis
O=C(CCNC(=O)c1ccccc1Cl)Nc1cccc(S(=O)(=O)N2CCCC2)c1	0	0	-	-	0	0
CN(/N=C/c1ccc(-c2ccc([N+](=O)[O-])cc2)o1)c1ccccc1	0	0	0	-	13	0
FC(F)(F)c1cc(C(F)(F)F)n2nc(-c3sccc3-n3cccc3)cc2n1	0	0	0	0	0	0
O=C(Nc1ccc(-c2cn3ccccc3n2)cc1)c1cccs1	0	0	0	0	25	-
Cc1ccc(-n2[nH]c(C)c(/C=N/NC(=O)c3ccc(O)cc3O)c2=O)cc1	0	0	0	-	13.3	0
CCOC(=O)Cc1csc(NC(=O)Nc2cccc(OC)c2)n1	0	0	0	0	14	0
O=C(CSc1nc2ccccc2s1)NNC(=S)Nc1ccccc1	0	0	0	0	0	0
CSc1cccc(NC(=S)N(CCCN2CCCC2)Cc2cccn2Cc2ccc(Cl)cc2)c1	0	0	56	0	0	0
Cc1ccc(C)c(N2CCN(S(=O)(=O)c3ccc4c(c3)NC(=O)CC(=O)N4)CC2)c1	0	0	0	-	0	0
O=c1c2ccccc2oc2c1ccc1ccccc12	-	-	-	-	18	-
O=c1[nH]c2ccc(S(=O)(=O)N3CCN(c4ccc(F)cc4)CC3)cc2o1	0	0	0	0	0	0
CCc1cc(Cn2nc(-c3ccccc3)cc2C(=O)NCc2cccc(Br)c2)on1	0	0	-	-	0	0
CCOC(=O)C1=CN(Cc2ccco2)S(=O)(=O)N(C)C1c1ccc2ccccc2c1 (centres undefined)	-	-	-	-	0	-
COc1ccc(OC)c(NC(=O)c2ccc3c(=O)n(CCc4ccccc4)c(=S)[nH]c3c2)c1	0	0	0	100	15	0
COc1ccc(S(=O)(=O)N2CCOCC2)cc1NC(=O)COC(=O)CCOc1ccc(C)cc1	0	0	0	-	0	0
NC(=O)C1CCN(C(=O)Nc2csc3ccccc23)CC1	0	0	0	0	0	0
NC(=O)c1cccc(-c2cnc(N)c(C(=O)c3cccnc3)n2)c1	-	-	-	-	0	-
CCN=C1SC(C(=O)Nc2cc(Cl)cc(Cl)c2)CC(=O)N1CC (centres undefined)	0	0	0	75	0	0
CN1CCN(S(=O)(=O)c2ccc(NC(=O)c3ccccc3Cl)cc2)CC1	0	0	0	-	0	0
CN1C(=O)N(CC(=O)Nc2sccc2C(N)=O)C(=O)C12CCCCC2	0	0	-	-	0	0
CC(C)(C)c1ccc(C(=O)N/N=C/c2cccc(Cl)c2)cc1	0	0	0	0	0	-
COC(=O)c1cc2nc(-c3ccccc3)cc(C)n2n1	0	0	0	0	0	0
Cc1ccc2[nH]c3c(c2c1)CN(C(=O)CN1CCCc2ccccc21)CC3	0	0	0	0	0	-
CC(C)(C)c1nc(N2CCN(C(=O)c3ccco3)CC2)c2nnn(Cc3ccccc3)c2n1	0	-	0	76.5	0	0
O=C(Nc1ccc(Nc2ccccc2)cc1)c1c(F)c(F)c(F)c(F)c1F	0	-	0	-	14.9	-
O=C(COc1ccc2ccc(=O)oc2c1)NC1CCN(Cc2ccccc2)CC1	0	0	0	-	0	0
CC1(C)CC(=O)C=C(NC2CCCC(O)C2)C1 (centres undefined)	0	0	0	-	0	0
Cc1cc(NCCCN2CCOCC2)n2ncc(-c3ccc(Cl)cc3)c2n1	0	0	0	0	0	0
COc1cc(/C=N/Nc2ccccc2[N+](=O)[O-])ccc1OC(=O)c1ccccc1F	0	0	0	0	0	0

Screening data (PubChem)
